Measured values reported in ChEMBL document CHEMBL1806356, “Synthesis, characterization and antimicrobial studies of some new pyrazole incorporated imidazole derivatives” (Eur J Med Chem, 2011).

How the values were obtained:
Trichophyton rubrum [1] = experiment: Antifungal activity against Trichophyton rubrum at 500 ug/ml after 72 hrs by agar diffusion method; type: functional; conditions: read-out: DIZ
Outline: (§1)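 Fungal spores were suspended in normal saline (one loopful in 3 mL) and lawned on agar plates. Wells were punched with a sterile cork borer and loaded with test compound in DMSO at the different concentrations. A DMSO solvent control was included. Petri dishes were prepared in triplicate and held at 25 °C for 72 h.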

Aspergillus flavus [2] = experiment: Antifungal activity against Aspergillus flavus at 500 ug/ml after 72 hrs by agar diffusion method; type: functional; conditions: read-out: DIZ; outline: as §1
Aspergillus niger [3] = experiment: Antifungal activity against Aspergillus niger at 500 ug/ml after 72 hrs by agar diffusion method; type: functional; conditions: read-out: DIZ; outline: as §1
Bacillus subtilis [4] = experiment: Antibacterial activity against Bacillus subtilis assessed as zone of inhibition at 500 ug/ml after 24 hrs by agar diffusion method; type: functional; conditions: read-out: IZ
Outline: (§2)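 Well diffusion on Mueller-Hinton agar seeded with 24 h old bacterial cultures. Test compounds were dissolved in DMSO at 1 and 0.5 mg/mL and added to labeled wells. Plates were incubated 24 h at 37 °C. The inhibition zone around each well was measured in mm. Triplicate experiments, standard deviation calculated.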

Pseudomonas aeruginosa [5] = experiment: Antibacterial activity against Pseudomonas aeruginosa ATCC 27853 assessed as zone of inhibition at 500 ug/ml after 24 hrs by agar diffusion method; type: functional; conditions: ATCC 27853, 24 h, read-out: IZ; outline: as §2
Escherichia coli [6] = experiment: Antibacterial activity against Escherichia coli ATCC 25922 assessed as zone of inhibition at 500 ug/ml after 24 hrs by agar diffusion method; type: functional; conditions: ATCC 25922, 24 h, read-out: IZ; outline: as §2
Nannizzia gypsea [7] = experiment: Antifungal activity against Microsporum gypseum at 500 ug/ml after 72 hrs by agar diffusion method; type: functional; conditions: read-out: DIZ; outline: as §1
Trichophyton rubrum [8] = experiment: Antifungal activity against Trichophyton rubrum at 1000 ug/ml after 72 hrs by agar diffusion method; type: functional; conditions: read-out: DIZ; outline: as §1
Escherichia coli [9] = experiment: Antibacterial activity against Escherichia coli ATCC 25922 assessed as zone of inhibition at 1000 ug/ml after 24 hrs by agar diffusion method; type: functional; conditions: ATCC 25922, 24 h, read-out: IZ; outline: as §2
Salmonella typhimurium [10] = experiment: Antibacterial activity against Salmonella Typhimurium assessed as zone of inhibition at 1000 ug/ml after 24 hrs by agar diffusion method; type: functional, Salmonella enterica subsp. enterica serovar Typhimurium; conditions: Salmonella enterica, read-out: IZ; outline: as §2
Candida albicans [11] = experiment: Antifungal activity against Candida albicans at 500 ug/ml after 72 hrs by agar diffusion method; type: functional; conditions: read-out: DIZ; outline: as §1
Salmonella typhimurium [12] = experiment: Antibacterial activity against Salmonella Typhimurium assessed as zone of inhibition at 500 ug/ml after 24 hrs by agar diffusion method; type: functional, Salmonella enterica subsp. enterica serovar Typhimurium; conditions: Salmonella enterica, read-out: IZ; outline: as §2
Nannizzia gypsea [13] = experiment: Antifungal activity against Microsporum gypseum at 1000 ug/ml after 72 hrs by agar diffusion method; type: functional; conditions: read-out: DIZ; outline: as §1
Pseudomonas aeruginosa [14] = experiment: Antibacterial activity against Pseudomonas aeruginosa ATCC 27853 assessed as zone of inhibition at 1000 ug/ml after 24 hrs by agar diffusion method; type: functional; conditions: ATCC 27853, 24 h, read-out: IZ; outline: as §2
Bacillus subtilis [15] = experiment: Antibacterial activity against Bacillus subtilis assessed as zone of inhibition at 1000 ug/ml after 24 hrs by agar diffusion method; type: functional; conditions: read-out: IZ; outline: as §2
Clostridium perfringens [16] = experiment: Antibacterial activity against Clostridium perfringens assessed as zone of inhibition at 500 ug/ml after 24 hrs by agar diffusion method; type: functional; conditions: read-out: IZ
Outline: (§3)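 Well diffusion on Mueller-Hinton agar seeded with 24 h old cultures. Compounds dissolved in DMSO at 1 and 0.5 mg/mL and added to wells punched with a sterile cork borer, with a DMSO-only control. Plates incubated 24 h at 37 °C. Read-out was the inhibition zone in mm, run in triplicate, standard deviation calculated.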

Candida albicans [17] = experiment: Antifungal activity against Candida albicans at 1000 ug/ml after 72 hrs by agar diffusion method by agar diffusion method; type: functional; conditions: read-out: DIZ; outline: as §1
Aspergillus niger [18] = experiment: Antifungal activity against Aspergillus niger at 1000 ug/ml after 72 hrs by agar diffusion method; type: functional; conditions: read-out: DIZ; outline: as §1
Staphylococcus aureus [19] = experiment: Antibacterial activity against Staphylococcus aureus assessed as zone of inhibition at 500 ug/ml after 24 hrs by agar diffusion method; type: functional; conditions: read-out: IZ; outline: as §2
Clostridium perfringens [20] = experiment: Antibacterial activity against Clostridium perfringens assessed as zone of inhibition at 1000 ug/ml after 24 hrs by agar diffusion method; type: functional; conditions: read-out: IZ; outline: as §3
Aspergillus flavus [21] = experiment: Antifungal activity against Aspergillus flavus at 1000 ug/ml after 72 hrs by agar diffusion method; type: functional; conditions: read-out: DIZ; outline: as §1
Staphylococcus aureus [22] = experiment: Antibacterial activity against Staphylococcus aureus assessed as zone of inhibition at 1000 ug/ml after 24 hrs by agar diffusion method; type: functional; conditions: read-out: IZ; outline: as §2
Mus musculus [23] = experiment: Toxicity in Swiss albino mouse assessed as behavioral changes at 1000 to 3000 mg/kg, po administered as single dose measured at 4th to 24th hrs; type: organism-based; parameters: dose 1000-3000 mg/kg, route oral; conditions: in vivo
Outline: (§4)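 Single oral dose of 1000 to 3000 mg/kg, given as a fine suspension in double distilled water with Tween 80. Animals housed under a light/dark cycle. Toxic symptoms and behavioural changes were observed continuously at 4, 8, 12 and 24 h, and onset was recorded. Deaths were also recorded.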

Mus musculus [24] = experiment: Toxicity in Swiss albino mouse assessed as mortality at 1000 to 3000 mg/kg, po administered as single dose measured at 4th to 24th hrs; type: organism-based; parameters: dose 1000-3000 mg/kg, route oral; conditions: in vivo; outline: as §4

Row | SMILES | zone of inhibition at 500 µg/mL (Trichophyton rubrum [1]) [mm] | zone of inhibition at 500 µg/mL (Aspergillus flavus [2]) [mm] | zone of inhibition at 500 µg/mL (Aspergillus niger [3]) [mm] | zone of inhibition at 500 µg/mL (Bacillus subtilis [4]) [mm] | zone of inhibition at 500 µg/mL (Pseudomonas aeruginosa [5]) [mm] | zone of inhibition at 500 µg/mL (Escherichia coli [6]) [mm] | zone of inhibition at 500 µg/mL (Nannizzia gypsea [7]) [mm] | zone of inhibition at 1000 µg/mL (Trichophyton rubrum [8]) [mm] | zone of inhibition at 1000 µg/mL (Escherichia coli [9]) [mm] | zone of inhibition at 1000 µg/mL (Salmonella typhimurium [10]) [mm] | zone of inhibition at 500 µg/mL (Candida albicans [11]) [mm] | zone of inhibition at 500 µg/mL (Salmonella typhimurium [12]) [mm] | zone of inhibition at 1000 µg/mL (Nannizzia gypsea [13]) [mm] | zone of inhibition at 1000 µg/mL (Pseudomonas aeruginosa [14]) [mm] | zone of inhibition at 1000 µg/mL (Bacillus subtilis [15]) [mm] | zone of inhibition at 500 µg/mL (Clostridium perfringens [16]) [mm] | zone of inhibition at 1000 µg/mL (Candida albicans [17]) [mm] | zone of inhibition at 1000 µg/mL (Aspergillus niger [18]) [mm] | zone of inhibition at 500 µg/mL (Staphylococcus aureus [19]) [mm] | zone of inhibition at 1000 µg/mL (Clostridium perfringens [20]) [mm] | also measured
1 | Cc1ccc(-c2n[nH]cc2-c2nc(-c3ccc(Br)cc3)c(-c3ccc(Br)cc3)[nH]2)cc1 | 2 | 2 | 2 | 3 | 1 | 3 | 1 | 3 | 4 | 4 | 3 | 3 | 2 | 2 | 4 | 2 | 4 | 3 | 2 | 3 | zone of inhibition at 1000 µg/mL (Aspergillus flavus [21]): 3 mm; zone of inhibition at 1000 µg/mL (Staphylococcus aureus [22]): 3 mm
2 | Clc1ccc(-c2n[nH]cc2-c2nc(-c3ccc(Br)cc3)c(-c3ccc(Br)cc3)[nH]2)c(Cl)c1 | 9 | 4 | 4 | 4 | 4 | 4 | 3 | 10 | 5 | 4 | 8 | 3 | 4 | 5 | 5 | 2 | 9 | 5 | 3 | 3 | zone of inhibition at 1000 µg/mL (Aspergillus flavus [21]): 5 mm; zone of inhibition at 1000 µg/mL (Staphylococcus aureus [22]): 4 mm
3 | COC(=O)/C=C1/C(=O)NC(=S)N1/N=C/c1c[nH]nc1-c1ccc(SC)cc1 | 15 | 6 | 9 | 9 | 15 | 9 | 4 | 16 | 12 | 12 | 4 | 11 | 5 | 16 | 10 | 15 | 5 | 10 | 5 | 16 | Activity (Mus musculus [23]): Non-toxic; Activity (Mus musculus [24]): Non-toxic; zone of inhibition at 1000 µg/mL (Aspergillus flavus [21]): 7 mm; zone of inhibition at 1000 µg/mL (Staphylococcus aureus [22]): 6 mm
4 | COC(=O)/C=C1/C(=O)NC(=S)N1/N=C/c1c[nH]nc1-c1ccc(C)cc1 | 9 | 5 | 9 | 8 | 3 | 4 | 3 | 10 | 5 | 6 | 3 | 5 | 4 | 4 | 9 | 5 | 4 | 10 | 3 | 6 | zone of inhibition at 1000 µg/mL (Aspergillus flavus [21]): 6 mm; zone of inhibition at 1000 µg/mL (Staphylococcus aureus [22]): 4 mm
5 | Clc1cc(-c2n[nH]cc2-c2nc(-c3ccccc3)c(-c3ccccc3)[nH]2)c(Cl)s1 | 9 | 9 | 9 | 3 | 5 | 5 | 4 | 10 | 6 | 7 | 9 | 6 | 5 | 6 | 4 | 7 | 10 | 10 | 5 | 8 | zone of inhibition at 1000 µg/mL (Aspergillus flavus [21]): 10 mm; zone of inhibition at 1000 µg/mL (Staphylococcus aureus [22]): 6 mm
6 | COC(=O)/C=C1/C(=O)NC(=S)N1/N=C/c1c[nH]nc1-c1ccc(Cl)cc1Cl | 9 | 11 | 5 | 7 | 6 | 7 | 6 | 10 | 8 | 4 | 6 | 3 | 7 | 7 | 8 | 6 | 7 | 6 | 5 | 7 | zone of inhibition at 1000 µg/mL (Aspergillus flavus [21]): 12 mm; zone of inhibition at 1000 µg/mL (Staphylococcus aureus [22]): 6 mm
7 | Cc1ccc(-c2n[nH]cc2-c2nc(-c3ccccc3)c(-c3ccccc3)[nH]2)cc1 | 11 | 9 | 9 | 7 | 4 | 8 | 2 | 12 | 14 | 6 | 9 | 5 | 3 | 6 | 8 | 5 | 10 | 10 | 6 | 6 | zone of inhibition at 1000 µg/mL (Aspergillus flavus [21]): 10 mm; zone of inhibition at 1000 µg/mL (Staphylococcus aureus [22]): 7 mm
